Laboratory results from ChEMBL document CHEMBL3865815, “Synthesis, anti-cancer evaluation of benzenesulfonamide derivatives as potent tubulin-targeting agents” (Eur J Med Chem, 2016).
Values after ≈ are worked out from the molar mass of the structure shown. Active and inactive are the calls of the source. The rule behind the calls is not given here.

Tests used:
[1] = Antiproliferative activity against human PC3 cells after 72 hrs by MTT assay; type: functional, cell-based; details: PC-3, 72 h
How it was run: (§1)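 Cells grown in RPMI 1640 with heat-inactivated 10% FBS, 1 mmol/L sodium pyruvate and 2 mmol/L L-glutamine at 37 °C, 5% CO2. Seeded at 3.5×10^4 cells/mL and left 24 h, then exposed to compound for 72 h; DMSO control at 0.5% final. Surviving cells measured by MTT, OD 492/620 nm. IC50 taken from triplicate experiments.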

[2] = Antiproliferative activity against human HepG2 cells after 72 hrs by MTT assay; type: functional, cell-based; details: HepG2, 72 h; how it was run: as §1
[3] = Antiproliferative activity against human SKOV3 cells after 72 hrs by MTT assay; type: functional, cell-based; details: SK-OV-3, 72 h; how it was run: as §1
[4] = Antiproliferative activity against human HCT116 cells after 72 hrs by MTT assay; type: functional, cell-based; details: HCT-116, 72 h; how it was run: as §1
Bos taurus [5] = species on record: Bos taurus; assay: Inhibition of bovine tubulin assessed as induction of microtubule depolymerization at 3 uM preincubated with compound followed by GTP addition by spectrophotometric analysis
How it was run: (§2)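 Bovine brain tubulin rich in microtubule-associated protein, 2 mg/mL, in 80 mM PIPES pH 6.9, 2 mM MgCl2, 0.5 mM EGTA and 5% glycerol, incubated with test agent or DMSO in cuvettes. Polymerization started with 1 mM GTP at 37 °C and followed by absorbance at 340 nm.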

[6] = Antiproliferative activity against human KB/VCR cells after 72 hrs by MTT assay; type: functional, cell-based; how it was run: as §1
[7] = Antiproliferative activity against human KB cells after 72 hrs by MTT assay; type: functional, cell-based; how it was run: as §1
[8] = Antiproliferative activity against human MCF7/ADR cells after 72 hrs by MTT assay; type: functional, cell-based; details: NCI/ADR-RES; how it was run: as §1
[9] = Antiproliferative activity against human K562/A02 cells after 72 hrs by MTT assay; type: functional, cell-based; details: K562/A02, 72 h; how it was run: as §1
[10] = Antiproliferative activity against human K562 cells after 72 hrs by MTT assay; type: functional, cell-based; details: K562, 72 h; how it was run: as §1
[11] = Antiproliferative activity against human MCF7 cells after 72 hrs by MTT assay; type: functional, cell-based; details: MCF7, 72 h; how it was run: as §1
Bos taurus [12] = species on record: Bos taurus; assay: Inhibition of bovine tubulin assessed as induction of microtubule depolymerization at 1 uM preincubated with compound followed by GTP addition by spectrophotometric analysis; how it was run: as §2
SW480 [13] = assay: Induction of apoptosis in human SW480 cells assessed as accumulation of cells at M2 quadrant at 50 nM after 24 hrs by propidium iodide-staining based FACS analysis (reference value: 96.68 %); type: functional
How it was run: (§3)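 SW480 cells grown in 60 mm dishes to 70–80% confluence and treated 24 h, with DMSO as vehicle. All cells harvested, fixed in 70% alcohol and washed twice in cold PBS. Stained 30 min at 37 °C in 5 µg/ml propidium iodide, 100 µg/ml RNase and 0.2% Triton X-100, then analysed by flow cytometry.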

SW480 [14] = assay: Induction of apoptosis in human SW480 cells assessed as early apoptotic cells at 50 nM after 24 hrs by propidium iodide-staining based FACS analysis (reference value: 3.41 %); type: functional; how it was run: as §3
A549 [15] = assay: Inhibition of alpha tubulin polymerization in human A549 cells at 200 nM by Hoechst 33258 staining based fluorescent microscopic analysis; type: cell-based
How it was run: (§4)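 A549 cells treated 24 h with agent (200 nM or 50 nM) or DMSO control. α-Tubulin stained with primary antibody and DyLight488 secondary antibody, nuclei with Hoechst 33258. Imaged by fluorescence microscopy.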

[16] = Solubility of compound in pure water at 25 degC; type: physicochemical
How it was run: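 Measured in pure water at 25 °C.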

A549 [17] = assay: Inhibition of alpha tubulin polymerization in human A549 cells at 50 nM by Hoechst 33258 staining based fluorescent microscopic analysis; type: cell-based; how it was run: as §4
Bos taurus [18] = species on record: Bos taurus; assay: Induction of bovine tubulin polymerization at 10 uM preincubated followed by GTP addition by spectrophotometric analysis; how it was run: as §2

Row | SMILES | IC50 [1] [nM] | IC50 [2] [nM] | IC50 [3] [nM] | IC50 [4] [nM] | also measured
1 | COc1ccc2c(c1)N(S(=O)(=O)c1ccc(-c3cnc(C4CC4)o3)cc1)CCCO2 | 14 | 49 | 53 | 47 | 
2 | O=S(=O)(c1ccc(-c2cnc(C3CC3)o2)cc1)N1CCCOc2ccc(Cl)cc21 | 18 | 28 | 19 | 39 | 
3 | O=[N+]([O-])c1ccc2c(c1)OCCCN2S(=O)(=O)c1ccc(-c2cnc(C3CC3)o2)cc1 | 72 | 71 | 120 | 145 | 
4 | O=[N+]([O-])c1ccc2c(c1)N(S(=O)(=O)c1ccc(-c3cnc(C4CC4)o3)cc1)CCCO2 | 119 | 149 | 53 | 133 | 
5 | COC(=O)Nc1nc2cc(C(=O)c3cccs3)ccc2[nH]1 |  |  |  |  | inhibition (Bos taurus [5]): Active
6 | COc1cccc2c1C(=O)c1c(O)c3c(c(O)c1C2=O)C[C@@](O)(C(=O)CO)C[C@@H]3O[C@H]1C[C@H](N)[C@H](O)[C@H](C)O1 [DOXORUBICIN] |  |  |  |  | IC50 [6]: 1290 nM; IC50 [7]: 141 nM; IC50 [8]: 2940 nM; IC50 [9]: 5960 nM; IC50 [10]: 6 nM; IC50 [11]: 140 nM
7 | O=S(=O)(c1ccc(-c2cnc(C3CC3)o2)cc1)N1CCCSc2ccccc21 | 34 | 27 | 49 | 88 | 
8 | O=S(=O)(c1ccc(-c2cnc(C3CC3)o2)cc1)N1CCCOc2ccc(F)cc21 | 18 | 36 | 15 | 24 | IC50 [6]: 7 nM; IC50 [7]: 7 nM; inhibition (Bos taurus [12]): Active; Activity (SW480 [13]): 92.28%; IC50 [8]: 20 nM; IC50 [9]: 13 nM; IC50 [10]: 8 nM; Activity (SW480 [14]): 7.74%; IC50 [11]: 21 nM; inhibition (A549 [15]): Active; solubility [16]: 10 µg/mL (≈ 24.1 µM)
9 | O=S(=O)(c1ccc(-c2cnc(C3CC3)o2)cc1)N1CCCc2ccccc21 | 38 | 29 | 47 | 49 | 
10 | O=S1(=O)CCCN(S(=O)(=O)c2ccc(-c3cnc(C4CC4)o3)cc2)c2ccccc21 | 5880 | 2170 | 1620 | 263 | 
11 | CC[C@]1(O)C[C@H]2CN(CCc3c([nH]c4ccccc34)[C@@](C(=O)OC)(c3cc4c(cc3OC)N(C=O)[C@H]3[C@@](O)(C(=O)OC)[C@H](OC(C)=O)[C@]5(CC)C=CCN6CC[C@]43[C@@H]65)C2)C1 [VINCRISTINE] |  |  |  |  | IC50 [6]: 871 nM; IC50 [7]: 36 nM; IC50 [8]: 308 nM; IC50 [9]: 926 nM; IC50 [10]: 4 nM; inhibition (A549 [17]): Active; IC50 [11]: 29 nM
12 | Cc1ccc2c(c1)OCCCN2S(=O)(=O)c1ccc(-c2cnc(C3CC3)o2)cc1 | 241 | 795 | 179 | 766 | 
13 | O=S(=O)(c1ccc(-c2cnc(C3CC3)o2)cc1)N1CCOc2ccccc21 | 77 | 58 | 47 | 71 | 
14 | O=S(=O)(c1ccc(-c2cnc(C3CC3)o2)cc1)N1CCCCc2ccccc21 | 39 | 73 | 38 | 72 | 
15 | O=S(=O)(c1ccc(-c2cnc(C3CC3)o2)cc1)N1CCCOc2cc(F)ccc21 | 42 | 65 | 28 | 30 | IC50 [6]: 12 nM; IC50 [7]: 15 nM; inhibition (Bos taurus [12]): Active; IC50 [8]: 12 nM; IC50 [9]: 46 nM; IC50 [10]: 14 nM; IC50 [11]: 6 nM; inhibition (A549 [15]): Active
16 | O=S(=O)(c1ccc(-c2cnc(C3CC3)o2)cc1)N1CCOCc2ccccc21 | 137 | 242 | 175 | 187 | 
17 | COc1ccc2c(c1)OCCCN2S(=O)(=O)c1ccc(-c2cnc(C3CC3)o2)cc1 | 271 | 229 | 185 | 223 | 
18 | O=S(=O)(c1ccc(-c2cnc(C3CC3)o2)cc1)N1CCC[S+]([O-])c2ccccc21 (centres undefined) | > 1000 | > 1000 | > 1000 | > 1000 | 
19 | CN1CCN(S(=O)(=O)c2ccc(-c3cnc(C4CC4)o3)cc2)c2ccccc2C1 | 347 | 525 | 199 | 256 | 
20 | CC(=O)O[C@H]1C(=O)[C@@]2(C)[C@H]([C@H](OC(=O)c3ccccc3)[C@]3(O)C[C@H](OC(=O)[C@H](O)[C@@H](NC(=O)c4ccccc4)c4ccccc4)C(C)=C1C3(C)C)[C@]1(OC(C)=O)CO[C@@H]1C[C@@H]2O |  |  |  |  | Activity (Bos taurus [18]): Active
21 | Cc1ccc2c(c1)N(S(=O)(=O)c1ccc(-c3cnc(C4CC4)o3)cc1)CCCO2 | 41 | 31 | 34 | 29 | 
22 | O=S(=O)(c1ccc(-c2cnc(C3CC3)o2)cc1)N1CCSc2ccccc21 | 49 | 48 | 39 | 45 | 
23 | O=S(=O)(c1ccc(-c2cnc(C3CC3)o2)cc1)N1CCCOc2ccccc21 | 27 | 40 | 36 | 40 | 
24 | Nc1ccc2c(c1)OCCCN2S(=O)(=O)c1ccc(-c2cnc(C3CC3)o2)cc1 | 33 | 100 | 56 | 87 | 
